Test results taken from ChEMBL document CHEMBL5131562, “1,3-Dioxane-Linked Novel Bacterial Topoisomerase Inhibitors: Expanding Structural Diversity and the Antibacterial Spectrum” (ACS Med Chem Lett, 2022).
Values after ≈ are worked out from the molar mass of the structure shown.

Columns and labels:
[1] = target: Voltage-gated inwardly rectifying potassium channel KCNH2 (Homo sapiens, UniProt Q12809); assay: Inhibition of hERG cardiac ion channel; type: toxicity
Outline: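 hERG channel inhibition was run by a contract lab. […] Determinations were made in duplicate or triplicate (n = 2 or 3).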

Staphylococcus aureus [2] = assay: Antibacterial activity against cystic fibrosis isolate Staphylococcus aureus by CLSI method; type: functional
Staphylococcus aureus [3] = assay: Antibacterial activity against Staphylococcus aureus ATCC 29213 by CLSI method; type: functional
Staphylococcus aureus [4] = assay: Antibacterial activity against methicillin-resistant Staphylococcus aureus USA300 by CLSI method; type: functional
Staphylococcus aureus [5] = assay: Antibacterial activity against Staphylococcus aureus 3527 by CLSI method; type: functional
Staphylococcus aureus [6] = assay: Antibacterial activity against Staphylococcus aureus harbouring GyrA D83N mutant by CLSI method; type: functional
DNA gyrase = DNA gyrase (Staphylococcus aureus, UniProt P0A0K8+P20831); assay: Inhibition of Staphylococcus aureus DNA gyrase supercoiling activity incubated for 25 min by ethidium bromide/bromophenol blue staining based agarose gel electrophoresis analysis; type: protein-complex assay
Topoisomerase IV = Topoisomerase IV (Staphylococcus aureus, UniProt P0C1S7+P0C1U9); assay: Inhibition of Staphylococcus aureus DNA topoisomerase 4 decatenation activity using kDNA as substrate incubated for 10 to 20 min by ethidium bromide/bromophenol blue staining based agarose gel electrophoresis analysis; type: protein-complex assay
Staphylococcus aureus [7] = assay: Selectivity ratio of IC50 for inhibition of Staphylococcus aureus DNA topoisomerase 4 decatenation activity to IC50 for inhibition of Staphylococcus aureus DNA gyrase supercoiling activity
Neisseria gonorrhoeae [8] = assay: Antimicrobial activity against Neisseria gonorrhoeae G strain harbouring type 2 topoisomerase GyrA S91F and ParE G410V mutant incubated for 20 to 24 hrs by CLSI protocol based broth microdilution method; type: functional; details: time 20-24 hrs
Neisseria gonorrhoeae [9] = assay: Antimicrobial activity against wild type Neisseria gonorrhoeae ATCC 49226 incubated for 20 to 24 hrs by CLSI protocol based broth microdilution method; type: functional; details: time 20-24 hrs
Neisseria gonorrhoeae [10] = assay: Antimicrobial activity against wild type Neisseria gonorrhoeae F strain incubated for 20 to 24 hrs by CLSI protocol based broth microdilution method; type: functional; details: time 20-24 hrs
Neisseria gonorrhoeae [11] = assay: Antimicrobial activity against Neisseria gonorrhoeae K strain harbouring type 2 topoisomerase GyrA S91F, D95N and ParC S87R, S88P mutant incubated for 20 to 24 hrs by CLSI protocol based broth microdilution method; type: functional; details: time 20-24 hrs
Neisseria gonorrhoeae [12] = assay: Antimicrobial activity against wild type Neisseria gonorrhoeae O strain incubated for 20 to 24 hrs by CLSI protocol based broth microdilution method; type: functional; details: time 20-24 hrs
Neisseria gonorrhoeae [13] = assay: Antimicrobial activity against wild type Neisseria gonorrhoeae P strain incubated for 20 to 24 hrs by CLSI protocol based broth microdilution method; type: functional; details: time 20-24 hrs
Neisseria gonorrhoeae [14] = assay: Antimicrobial activity against wild type Neisseria gonorrhoeae V strain harbouring type 2 topoisomerase GyrA S91F, D95G and ParC S87R mutant incubated for 20 to 24 hrs by CLSI protocol based broth microdilution method; type: functional; details: time 20-24 hrs
Neisseria gonorrhoeae [15] = assay: Antimicrobial activity against wild type Neisseria gonorrhoeae Y strain harbouring type 2 topoisomerase GyrA S91F, D95G and ParC S87R mutant incubated for 20 to 24 hrs by CLSI protocol based broth microdilution method; type: functional; details: time 20-24 hrs
[16] = Metabolic stability in mouse liver microsomes assessed as half life; type: ADME, Microsome
[17] = Cytotoxicity activity against human K562 cells assessed as inhibition of cellular growth; type: toxicity, cell-based
Outline: (§1)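 Human K562 leukemia cells were tested alongside K/VP.5, an etoposide-resistant clonal subline derived from them that has reduced levels of human topoisomerase IIα. Cell growth inhibition was expressed as an IC50.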

[18] = Cytotoxicity activity against human K/VP.5 cells assessed as inhibition of cellular growth; type: toxicity, cell-based; outline: as §1

Structure (SMILES)	IC50 [1] [µM]	MIC (Staphylococcus aureus [2]) [µg/mL]	MIC (Staphylococcus aureus [3]) [µg/mL]	MIC (Staphylococcus aureus [4]) [µg/mL]	MIC (Staphylococcus aureus [5]) [µg/mL]	MIC (Staphylococcus aureus [6]) [µg/mL]	IC50 (DNA gyrase) [µM]	IC50 (Topoisomerase IV) [µM]	Ratio IC50 (Staphylococcus aureus [7])	MIC (Neisseria gonorrhoeae [8]) [µg/mL]	MIC (Neisseria gonorrhoeae [9]) [µg/mL]	MIC (Neisseria gonorrhoeae [10]) [µg/mL]	MIC (Neisseria gonorrhoeae [11]) [µg/mL]	MIC (Neisseria gonorrhoeae [12]) [µg/mL]	MIC (Neisseria gonorrhoeae [13]) [µg/mL]	MIC (Neisseria gonorrhoeae [14]) [µg/mL]	MIC (Neisseria gonorrhoeae [15]) [µg/mL]	half-life [16] [min]	IC50 [17] [µM]	IC50 [18] [µM]
COc1ccc2ncc(F)c(C[C@H](O)[C@H]3OC[C@H](NC(=O)c4ccc5c(n4)NC(=O)CO5)CO3)c2n1	> 100	≤ 0.06	0.125 (≈ 0.25 µM)	≤ 0.06	≤ 0.06	1 (≈ 2 µM)	0.19	1.1	5.8	0.25 (≈ 0.501 µM)	≤ 0.015	≤ 0.015	0.12 (≈ 0.24 µM)	0.06 (≈ 0.12 µM)	≤ 0.015	≤ 0.015	≤ 0.015	5.56	0.49	3.1
COc1ccc2ncc(F)c(C[C@H](O)[C@H]3OC[C@H](NCc4ccc5c(c4)OCCO5)CO3)c2n1	–	–	–	–	–	–	–	–	–	0.5 (≈ 1.06 µM)	≤ 0.03	≤ 0.03	≤ 0.03	≤ 0.03	≤ 0.03	≤ 0.03	≤ 0.03	–	–	–
CO/N=C(\C(=O)N[C@@H]1C(=O)N2C(C(=O)O)=C(CSc3nc(=O)c(O)nn3C)CS[C@H]12)c1csc(N)n1 [CEFTRIAXONE]	–	–	–	–	–	–	–	–	–	≤ 0.001	0.004 (≈ 0.00721 µM)	≤ 0.001	0.008 (≈ 0.0144 µM)	0.004 (≈ 0.00721 µM)	≤ 0.001	0.002 (≈ 0.00361 µM)	1 (≈ 1.8 µM)	–	–	–
COc1ccc2ncc(F)c(C[C@H](O)[C@H]3OC[C@H](NC(=O)c4ccc5c(c4)OCCO5)CO3)c2n1	> 100	0.25 (≈ 0.515 µM)	0.25 (≈ 0.515 µM)	0.25 (≈ 0.515 µM)	0.25 (≈ 0.515 µM)	2 (≈ 4.12 µM)	0.23	1.7	7.6	> 16	4 (≈ 8.24 µM)	0.25 (≈ 0.515 µM)	> 16	> 16	> 16	0.25 (≈ 0.515 µM)	0.5 (≈ 1.03 µM)	14.2	1.6	6
O=c1ccc2ccc(F)c3c2n1CC3C[C@H]1OC[C@H](NCc2cc3c(cn2)OCCC3)CO1 (some centres undefined)	53	≤ 0.25	≤ 0.25	0.5 (≈ 1.11 µM)	0.5 (≈ 1.11 µM)	2 (≈ 4.43 µM)	0.58	2.9	5	2 (≈ 4.43 µM)	0.25 (≈ 0.554 µM)	≤ 0.03	0.5 (≈ 1.11 µM)	0.5 (≈ 1.11 µM)	1 (≈ 2.21 µM)	≤ 0.03	≤ 0.03	3.64	109	85
O=C1CSc2ccc(CN[C@H]3CO[C@H](CC4Cn5c(=O)ccc6ncc(F)c4c65)OC3)nc2N1 (some centres undefined)	55	1 (≈ 2.07 µM)	1 (≈ 2.07 µM)	1 (≈ 2.07 µM)	1 (≈ 2.07 µM)	8 (≈ 16.5 µM)	1.4	2.1	1.5	–	–	–	–	–	–	–	–	36.4	81.7	128
COc1ccc2ncc(F)c(C[C@H](O)[C@H]3OC[C@H](NCc4ccc5c(n4)NC(=O)CO5)CO3)c2n1	–	–	–	–	–	–	–	–	–	0.25 (≈ 0.515 µM)	≤ 0.03	0.06 (≈ 0.124 µM)	≤ 0.03	≤ 0.03	≤ 0.03	≤ 0.03	≤ 0.03	–	–	–
O=c1ccc2ncc(=O)n3c2n1CC3CN1CCC(NCc2cc3c(cn2)OCCC3)CC1 (racemic)	–	0.25 (≈ 0.557 µM)	0.25 (≈ 0.557 µM)	0.25 (≈ 0.557 µM)	0.25 (≈ 0.557 µM)	8 (≈ 17.8 µM)	–	–	–	–	–	–	–	–	–	–	–	–	–	–
COc1ccc2ncc(F)c(C[C@H](O)[C@H]3OC[C@H](NCc4cc5c(nn4)OCCO5)CO3)c2n1	–	–	–	–	–	–	–	–	–	> 32	32 (≈ 67.6 µM)	8 (≈ 16.9 µM)	> 32	32 (≈ 67.6 µM)	32 (≈ 67.6 µM)	8 (≈ 16.9 µM)	16 (≈ 33.8 µM)	–	–	–
